Tested on: HEK-293T
Test: Multiplex assay against HEK293T;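 on Population Tubulin-Different-Phenotype (%): share of the cells with healthy nuclei that show this phenotype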
Type: toxicity, cell-based
Conditions: human
Method in brief: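 At seeding, live cells were stained with Hoechst33342, BioTracker Green Microtubule Cytoskeleton Dye, MitoTracker Red and Annexin V Alexa Fluor 680. After compound addition they were imaged on a CQ1 microscope at 37°C and 5% CO2, and CellPathfinder machine-learning gating sorted them into Hoechst high-intensity objects or normal cells, with normal cells further split into healthy, pyknosed or fragmented nuclei and pyknosed cells into mitotic or apoptotic. Tubulin, mitochondrial-mass and membrane-permeability phenotypes are given as per cents of cells with healthy nuclei.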

[1] = 24 h, 1 µM, compound concentration 1 uM, replicate 2
[2] = 24 h, 10 µM, compound concentration 10 uM, replicate 1
[3] = 24 h, 10 µM, compound concentration 10 uM, replicate 2
[4] = 48 h, 1 µM, compound concentration 1 uM, replicate 1
[5] = 48 h, 1 µM, compound concentration 1 uM, replicate 2
[6] = 48 h, 10 µM, compound concentration 10 uM, replicate 1
[7] = 48 h, 10 µM, compound concentration 10 uM, replicate 2

`CC(/C=C1\SC(=S)N(CCCC(=O)Nc2ccc(C(=O)O)c(O)c2)C1=O)=C\c1ccccc1` was tested, and the “Population Hoechst High Intensity Objects (%)” value [1] was 1%, the “Population Membrane Permeable-Phenotype (%)” value [1] was 13% and the “Population Mitochondria Different-Phenotype (%)” value [1] was 10%. The “Population Mitotic Cells (%)” value [1] was 84%, the “Population Normal (%)” value [1] was 98% and the “Population Pyknosed Nuclei (%)” value [1] was 32%. For the same compound, the “Population Tubulin-Different-Phenotype (%)” value [1] was 30%, the “Total Cell Count” value [1] was 315 and the “Population Apoptotic (%)” value [2] was 41%. The “Population Fragmented Nuclei (%)” value [2] was 11%, the “Population Healthy Nuclei (%)” value [2] was 38% and the “Population Hoechst High Intensity Objects (%)” value [2] was 16%. The “Population Membrane Permeable-Phenotype (%)” value [2] was 2%, the “Population Mitochondria Different-Phenotype (%)” value [2] was 60% and the “Population Mitotic Cells (%)” value [2] was 58%. The “Population Normal (%)” value [2] was 83%, the “Population Pyknosed Nuclei (%)” value [2] was 49% and the “Population Tubulin-Different-Phenotype (%)” value [2] was 50%. For the same compound, the “Total Cell Count” value [2] was 261, the “Population Apoptotic (%)” value [3] was 7% and the “Population Fragmented Nuclei (%)” value [3] was 2%. The “Population Healthy Nuclei (%)” value [3] was 72%, the “Population Hoechst High Intensity Objects (%)” value [3] was 1% and the “Population Membrane Permeable-Phenotype (%)” value [3] was 13%. The “Population Mitochondria Different-Phenotype (%)” value [3] was 5%, the “Population Mitotic Cells (%)” value [3] was 92% and the “Population Normal (%)” value [3] was 98%. The “Population Pyknosed Nuclei (%)” value [3] was 24%, the “Population Tubulin-Different-Phenotype (%)” value [3] was 23% and the “Total Cell Count” value [3] was 356. The “Population Apoptotic (%)” value [4] was 31%, the “Population Fragmented Nuclei (%)” value [4] was 19% and the “Population Healthy Nuclei (%)” value [4] was 40%. For the same compound, the “Population Hoechst High Intensity Objects (%)” value [4] was 10%, the “Population Membrane Permeable-Phenotype (%)” value [4] was 4% and the “Population Mitochondria Different-Phenotype (%)” value [4] was 24%. For the same compound, the “Population Mitotic Cells (%)” value [4] was 68%, the “Population Normal (%)” value [4] was 89% and the “Population Pyknosed Nuclei (%)” value [4] was 40%. For the same compound, the “Population Tubulin-Different-Phenotype (%)” value [4] was 26%, the “Total Cell Count” value [4] was 330 and the “Population Apoptotic (%)” value [5] was 3%. For the same compound, the “Population Fragmented Nuclei (%)” value [5] was 4%, the “Population Healthy Nuclei (%)” value [5] was 83% and the “Population Hoechst High Intensity Objects (%)” value [5] was 3%. For the same compound, the “Population Membrane Permeable-Phenotype (%)” value [5] was 9%, the “Population Mitochondria Different-Phenotype (%)” value [5] was 3% and the “Population Mitotic Cells (%)” value [5] was 96%. For the same compound, the “Population Normal (%)” value [5] was 96%, the “Population Pyknosed Nuclei (%)” value [5] was 11% and the “Total Cell Count” value [5] was 570. The “Population Apoptotic (%)” value [6] was 49%, the “Population Fragmented Nuclei (%)” value [6] was 17% and the “Population Healthy Nuclei (%)” value [6] was 44%. The “Population Hoechst High Intensity Objects (%)” value [6] was 12%, the “Population Membrane Permeable-Phenotype (%)” value [6] was 2% and the “Population Mitochondria Different-Phenotype (%)” value [6] was 26%. For the same compound, the “Population Mitotic Cells (%)” value [6] was 50%, the “Population Normal (%)” value [6] was 87% and the “Population Pyknosed Nuclei (%)” value [6] was 37%. The “Population Tubulin-Different-Phenotype (%)” value [6] was 29%, the “Total Cell Count” value [6] was 339 and the “Population Apoptotic (%)” value [7] was 12%. The “Population Fragmented Nuclei (%)” value [7] was 7%, the “Population Healthy Nuclei (%)” value [7] was 86% and the “Population Hoechst High Intensity Objects (%)” value [7] was 3%. The “Population Membrane Permeable-Phenotype (%)” value [7] was 9%, the “Population Mitochondria Different-Phenotype (%)” value [7] was 3% and the “Population Mitotic Cells (%)” value [7] was 87%. For the same compound, the “Population Normal (%)” value [7] was 96%, the “Population Pyknosed Nuclei (%)” value [7] was 6% and the “Population Tubulin-Different-Phenotype (%)” value [7] was 16%. For the same compound, the “Total Cell Count” value [7] was 675.

Reference: ChEMBL document CHEMBL4689842, “EUbOPEN Chemogenomics Library wave 1” (2021)
